Measured values reported in ChEMBL document CHEMBL4033712, “Synthesis and biological evaluation of new C-12(α/β)-(N-) sulfamoyl-phenylamino-14-deoxy-andrographolide derivatives as potent anti-cancer agents” (Bioorg Med Chem Lett, 2017).

Experiments:
NHDF = assay: (§1) Growth inhibition of human NHDF after 72 hrs by CellTiter-Glo luminescent cell viability assay; format: cell-based; details: nhdf, 72 h
SF-539 = assay: Growth inhibition of human SF539 cells incubated for 48 hrs by sulforhodamine B assay; format: functional; details: SF-539, 48 h; for CC50: read-out: LC50 (the source's name)
How it was run: (§2)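 NCI 60 human tumour cell line panel, five-dose study at 0.01, 0.1, 1, 10 and 100 µM, 48 h incubation. Sulforhodamine B protein-binding dye end point. GI50 (50% decrease in net cell growth), TGI (total growth inhibition) and LC50 (net 50% loss of initial cells) read from log concentration versus % growth inhibition curves.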

HOP-92 = assay: Growth inhibition of human HOP92 cells incubated for 48 hrs by sulforhodamine B assay; format: functional; details: HOP-92, 48 h; for CC50: read-out: LC50 (the source's name)
How it was run: (§3)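 NCI-60 five-dose screen at 0.01, 0.1, 1, 10 and 100 µM, 48 h incubation, sulforhodamine B end point. GI50 (50% decrease in net growth), TGI (total growth inhibition) and LC50 (net 50% loss of initial cells) taken from log concentration versus % growth inhibition curves.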

UO-31 = assay: Growth inhibition of human UO31 cells incubated for 48 hrs by sulforhodamine B assay; format: functional; details: UO-31, 48 h; how it was run: as §2
Malme-3M = assay: Growth inhibition of human MALME-3M cells incubated for 48 hrs by sulforhodamine B assay; format: functional; how it was run: as §3
[1] = as §1; format: cell-based; details: NHDF cells

SMILES: C=C1CC[C@@H]2[C@](C)(COC(C)=O)[C@H](OC(C)=O)CC[C@@]2(C)[C@H]1CC(Nc1ccc(S(=O)(=O)Nc2ncccn2)cc1)C1=CCOC1=O (stereo partly drawn)
- growth inhibition (GI) (NHDF): Non-Toxic
- GI50 (SF-539): 1.5 µM
- TGI (SF-539): 2.94 µM
- CC50 (SF-539): 5.78 µM
- GI50 (HOP-92): 3.1 µM
- TGI (HOP-92): 8.85 µM
- CC50 (HOP-92): 31.1 µM
- GI50 (UO-31): 1.51 µM
- LC50 (concentration giving net 50% loss of initial cells) (UO-31): 5.85 µM
- TGI (UO-31): 2.97 µM

SMILES: C=C1CC[C@@H]2[C@](C)(COC(C)=O)[C@H](OC(C)=O)CC[C@@]2(C)[C@H]1CC(Nc1ccc(S(=O)(=O)Nc2nccs2)cc1)C1=CCOC1=O (stereo partly drawn)
- GI50 (SF-539): 2.35 µM
- TGI (SF-539): 6.31 µM
- CC50 (SF-539): 23.5 µM
- GI50 (HOP-92): 12.4 µM
- TGI (HOP-92): 25.3 µM
- CC50 (HOP-92): 52 µM
- GI50 (UO-31): 4.07 µM
- LC50 (concentration giving net 50% loss of initial cells) (UO-31): 41.8 µM
- TGI (UO-31): 16.1 µM

SMILES: C=C1CC[C@@H]2[C@](C)(COC(C)=O)[C@H](OC(C)=O)CC[C@@]2(C)[C@H]1CC(Nc1ccc(S(=O)(=O)Nc2cc(C)on2)cc1)C1=CCOC1=O (stereo partly drawn)
- GI50 (SF-539): 1.59 µM
- TGI (SF-539): 3.06 µM
- CC50 (SF-539): 5.89 µM
- GI50 (HOP-92): 3.07 µM
- TGI (HOP-92): 8 µM
- CC50 (HOP-92): 28 µM
- GI50 (Malme-3M): 1.89 µM
- TGI (Malme-3M): 4 µM
- GI50 (UO-31): 1.69 µM
- LC50 (concentration giving net 50% loss of initial cells) (UO-31): 7.33 µM
- TGI (UO-31): 3.52 µM

SMILES: C=C1CC[C@@H]2[C@](C)(COC(C)=O)[C@H](OC(C)=O)CC[C@@]2(C)[C@H]1CC(Nc1ccc(S(=O)(=O)Nc2nccc(C)n2)cc1)C1=CCOC1=O (stereo partly drawn)
- GI50 (SF-539): 2.07 µM
- TGI (SF-539): 4.73 µM
- CC50 (SF-539): 12.4 µM
- GI50 (HOP-92): 6.24 µM
- TGI (HOP-92): 18.9 µM
- CC50 (HOP-92): 44.5 µM
- GI50 (UO-31): 2.91 µM
- LC50 (concentration giving net 50% loss of initial cells) (UO-31): 33.3 µM
- TGI (UO-31): 10.6 µM

SMILES: C=C1CC[C@@H]2[C@](C)(COC(C)=O)[C@H](OC(C)=O)CC[C@@]2(C)[C@H]1CC(Nc1ccc(S(=O)(=O)Nc2ccc(Cl)nn2)cc1)C1=CCOC1=O (stereo partly drawn)
- LC50 (NHDF): 3.496358 µM
- GI50 at 72 h [1]: 1.54 µM
- GI50 (SF-539): 1.23 µM
- TGI (SF-539): 2.63 µM
- CC50 (SF-539): 5.62 µM
- GI50 (HOP-92): 2.7 µM
- TGI (HOP-92): 7.89 µM
- CC50 (HOP-92): 27.5 µM
- GI50 (Malme-3M): 1.72 µM
- TGI (Malme-3M): 3.9 µM
- CC50 (Malme-3M; read-out: LC50 (the source's name)): 8.84 µM
- GI50 (UO-31): 1.45 µM
- LC50 (concentration giving net 50% loss of initial cells) (UO-31): 5.73 µM
- TGI (UO-31): 2.88 µM
